In data set [1] the target is T1, Toll-like receptor 7 (Homo sapiens) (UniProt Q9NYK1).
T1 sequence (whole entry): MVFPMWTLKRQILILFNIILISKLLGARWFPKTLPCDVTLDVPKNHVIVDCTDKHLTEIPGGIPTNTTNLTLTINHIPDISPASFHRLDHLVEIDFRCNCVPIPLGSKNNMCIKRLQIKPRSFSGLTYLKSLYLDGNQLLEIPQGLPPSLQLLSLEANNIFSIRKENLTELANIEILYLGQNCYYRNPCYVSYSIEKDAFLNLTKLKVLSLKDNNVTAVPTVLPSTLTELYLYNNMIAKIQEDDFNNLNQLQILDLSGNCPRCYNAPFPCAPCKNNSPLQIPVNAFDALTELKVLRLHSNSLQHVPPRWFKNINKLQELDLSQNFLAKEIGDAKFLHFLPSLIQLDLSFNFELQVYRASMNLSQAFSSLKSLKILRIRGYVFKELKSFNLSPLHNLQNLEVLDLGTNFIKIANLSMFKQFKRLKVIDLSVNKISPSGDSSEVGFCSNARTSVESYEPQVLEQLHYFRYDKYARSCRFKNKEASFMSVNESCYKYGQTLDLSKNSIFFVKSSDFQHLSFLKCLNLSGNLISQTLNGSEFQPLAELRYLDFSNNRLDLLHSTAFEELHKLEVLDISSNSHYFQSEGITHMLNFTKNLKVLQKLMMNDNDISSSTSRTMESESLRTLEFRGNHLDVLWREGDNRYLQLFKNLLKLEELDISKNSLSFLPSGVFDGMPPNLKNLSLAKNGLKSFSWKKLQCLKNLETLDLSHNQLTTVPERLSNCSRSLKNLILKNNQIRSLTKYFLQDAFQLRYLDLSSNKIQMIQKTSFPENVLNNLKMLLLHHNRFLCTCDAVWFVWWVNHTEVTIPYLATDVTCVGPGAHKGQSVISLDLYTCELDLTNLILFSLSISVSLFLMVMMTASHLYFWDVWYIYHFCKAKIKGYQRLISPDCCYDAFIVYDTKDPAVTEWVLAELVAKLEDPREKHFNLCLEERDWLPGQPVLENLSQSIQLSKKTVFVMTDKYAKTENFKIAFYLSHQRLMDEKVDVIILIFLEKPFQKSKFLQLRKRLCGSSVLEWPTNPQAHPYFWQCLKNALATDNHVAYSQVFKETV
The data set can be described thus: Agonist activity at human TLR7 expressed in HEK293 cells co-expressing secreted alkaline phosphatase assessed as induction of NF-kappaB/AP-1 promoter activity by measuring increase in secreted alkaline phosphatase level by spectrophotometric method. The data set is classed as cell-based. In outline: (§1)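 HEK293 cells stably co-transfected with the relevant human TLR (2, 3, 4, 5, 7, 8 or 9) plus an NF-κB/AP-1-driven secreted alkaline phosphatase reporter, kept in selection medium. Cells at ~10⁵ cells/ml were exposed to graded concentrations of stimuli in 384-well format, liquid-handler assisted. Supernatant sAP was read at 620 nm with an alkaline phosphatase-specific chromogen.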

In data set [2] the target is T2, Toll-like receptor 8 (Homo sapiens) (UniProt Q9NR97).
T2 sequence (whole entry): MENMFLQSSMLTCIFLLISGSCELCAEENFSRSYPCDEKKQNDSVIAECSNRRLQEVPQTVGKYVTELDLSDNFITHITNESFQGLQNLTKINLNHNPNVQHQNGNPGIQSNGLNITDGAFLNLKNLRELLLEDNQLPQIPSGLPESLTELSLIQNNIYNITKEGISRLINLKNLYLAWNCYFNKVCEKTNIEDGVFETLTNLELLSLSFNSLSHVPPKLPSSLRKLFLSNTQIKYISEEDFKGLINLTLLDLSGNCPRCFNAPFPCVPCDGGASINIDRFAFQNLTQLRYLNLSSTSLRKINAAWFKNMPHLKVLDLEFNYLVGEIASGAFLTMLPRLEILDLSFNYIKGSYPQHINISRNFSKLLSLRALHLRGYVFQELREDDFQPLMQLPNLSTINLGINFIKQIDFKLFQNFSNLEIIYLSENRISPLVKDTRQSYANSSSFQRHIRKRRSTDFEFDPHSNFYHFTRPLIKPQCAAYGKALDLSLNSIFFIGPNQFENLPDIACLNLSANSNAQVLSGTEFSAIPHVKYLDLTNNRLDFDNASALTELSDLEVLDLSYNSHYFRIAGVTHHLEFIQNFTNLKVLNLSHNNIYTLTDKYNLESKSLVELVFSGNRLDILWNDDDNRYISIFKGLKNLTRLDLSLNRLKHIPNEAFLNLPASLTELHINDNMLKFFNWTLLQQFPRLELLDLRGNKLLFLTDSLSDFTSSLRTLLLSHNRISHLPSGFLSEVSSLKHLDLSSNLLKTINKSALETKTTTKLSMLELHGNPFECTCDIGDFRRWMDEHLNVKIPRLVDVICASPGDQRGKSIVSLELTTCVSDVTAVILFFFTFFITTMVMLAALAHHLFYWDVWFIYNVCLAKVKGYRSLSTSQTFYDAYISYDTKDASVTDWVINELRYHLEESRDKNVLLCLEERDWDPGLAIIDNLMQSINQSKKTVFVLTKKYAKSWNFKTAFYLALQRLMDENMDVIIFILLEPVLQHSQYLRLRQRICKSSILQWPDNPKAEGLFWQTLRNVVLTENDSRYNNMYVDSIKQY
The data set can be described thus: Agonist activity at human TLR8 expressed in HEK293 cells co-expressing secreted alkaline phosphatase assessed as induction of NF-kappaB/AP-1 promoter activity by measuring increase in secreted alkaline phosphatase level by spectrophotometric method. In kind it is cell-based. In outline:
as §1

The target of data set [3] is T1, Toll-like receptor 7 (Homo sapiens). The data set can be described thus: Inhibition of human TLR7 expressed in HEK293 cells co-expressing secreted alkaline phosphatase assessed as NF-kappaB/AP-1 promoter activity by measuring increase in secreted alkaline phosphatase level at higher concentration by spectrophotometric method. In kind it is cell-based.
Data set [4] addresses T2, Toll-like receptor 8 (Homo sapiens). Kind of data set: Inhibition of human TLR8 expressed in HEK293 cells co-expressing secreted alkaline phosphatase assessed as NF-kappaB/AP-1 promoter activity by measuring increase in secreted alkaline phosphatase level at higher concentration by spectrophotometric method. The data set is classed as cell-based.
Another data set concerns HEK293. The data set can be described thus: Cytotoxicity against HEK293 cells expressing human TLR7 or TLR8 at 10^-4M. The data set is classed as cell-based. The following applies: hek293, 100 µM.
The target of data set [5] is T2, Toll-like receptor 8 (Homo sapiens). The data set can be described thus: Agonist activity at TLR8 in human […] conventional dendritic cells assessed as upregulation of CD80 expression after 16 hrs by efluor 780 dye based flow cytometry. In outline: (§2)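 Human PBMCs were incubated with serial compound dilutions at 37 °C for 16 h, with DMSO controls. Cells were stained with eFluor780 viability dye, then lineage and DC antibodies plus CD80 PE, and fixed. 250,000 gated events were acquired. pDCs were gated as Live Lin⁻ CD123⁺ CD303⁺ CD304⁺ HLA-DR⁺. cDCs were gated as Lin⁻ CD1c⁺ CD141⁻ CD11c⁺ HLA-DR⁺ or Lin⁻ CD141⁺ CD1c⁻ HLA-DR⁺. Median fluorescence intensity was quantified.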

Data set [6] has the same target. Kind of data set: Agonist activity at TLR8 in human CD141 positive conventional dendritic cells assessed as upregulation of CD80 expression after 16 hrs by efluor 780 dye based flow cytometry. In outline: as §2
Background: A flow cytometer gives signals particle by particle.

Data set [7] concerns the target T1, Toll-like receptor 7 (Homo sapiens). Kind of data set: Agonist activity at TLR7 in human plasmacytoid dendritic cells assessed as upregulation of CD80 expression after 16 hrs by efluor 780 dye based flow cytometry. In outline: as §2
Data set [8] shares this target. The data set can be described thus: Agonist activity at human TLR7 expressed in HEK293 cells co-expressing secreted alkaline phosphatase assessed as induction of NF-kappaB/AP-1 promoter activity by measuring increase in secreted alkaline phosphatase level at 100 uM by spectrophotometric method. The data set is classed as cell-based.
For data set [9], the target named is Toll-like receptor 2 (Homo sapiens) (UniProt O60603). The data set can be described thus: Activity at human TLR2 expressed in HEK293 cells co-expressing secreted alkaline phosphatase assessed as induction of NF-kappaB/AP-1 promoter activity by measuring increase in secreted alkaline phosphatase level by spectrophotometric method. In kind it is cell-based. In outline: as §1
Sequence of Toll-like receptor 2 (Homo sapiens) (O60603 whole entry): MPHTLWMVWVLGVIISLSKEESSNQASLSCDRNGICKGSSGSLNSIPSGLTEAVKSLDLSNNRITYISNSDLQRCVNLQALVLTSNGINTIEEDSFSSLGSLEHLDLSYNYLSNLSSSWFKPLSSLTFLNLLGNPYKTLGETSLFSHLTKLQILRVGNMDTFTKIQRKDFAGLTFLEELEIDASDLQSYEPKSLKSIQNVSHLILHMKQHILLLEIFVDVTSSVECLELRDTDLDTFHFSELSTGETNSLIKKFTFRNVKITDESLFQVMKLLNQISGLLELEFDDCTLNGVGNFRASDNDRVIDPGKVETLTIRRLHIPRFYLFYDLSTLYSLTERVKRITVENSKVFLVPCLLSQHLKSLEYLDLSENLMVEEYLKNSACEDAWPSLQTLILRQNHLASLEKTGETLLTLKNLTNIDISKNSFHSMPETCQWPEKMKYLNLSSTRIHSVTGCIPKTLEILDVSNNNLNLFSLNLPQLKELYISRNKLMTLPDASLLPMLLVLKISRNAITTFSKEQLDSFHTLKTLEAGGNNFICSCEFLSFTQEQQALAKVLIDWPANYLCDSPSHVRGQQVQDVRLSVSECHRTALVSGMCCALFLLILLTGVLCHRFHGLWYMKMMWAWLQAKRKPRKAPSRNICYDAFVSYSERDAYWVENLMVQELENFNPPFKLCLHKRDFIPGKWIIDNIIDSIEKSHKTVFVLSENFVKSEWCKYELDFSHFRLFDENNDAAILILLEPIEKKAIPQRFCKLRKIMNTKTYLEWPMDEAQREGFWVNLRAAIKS

Data set [10] deals with Toll-like receptor 3 (Homo sapiens) (UniProt O15455). Kind of data set: Activity at human TLR3 expressed in HEK293 cells co-expressing secreted alkaline phosphatase assessed as induction of NF-kappaB/AP-1 promoter activity by measuring increase in secreted alkaline phosphatase level by spectrophotometric method. The data set is classed as cell-based. The method in brief: as §1
Sequence of Toll-like receptor 3 (Homo sapiens) (O15455 whole entry): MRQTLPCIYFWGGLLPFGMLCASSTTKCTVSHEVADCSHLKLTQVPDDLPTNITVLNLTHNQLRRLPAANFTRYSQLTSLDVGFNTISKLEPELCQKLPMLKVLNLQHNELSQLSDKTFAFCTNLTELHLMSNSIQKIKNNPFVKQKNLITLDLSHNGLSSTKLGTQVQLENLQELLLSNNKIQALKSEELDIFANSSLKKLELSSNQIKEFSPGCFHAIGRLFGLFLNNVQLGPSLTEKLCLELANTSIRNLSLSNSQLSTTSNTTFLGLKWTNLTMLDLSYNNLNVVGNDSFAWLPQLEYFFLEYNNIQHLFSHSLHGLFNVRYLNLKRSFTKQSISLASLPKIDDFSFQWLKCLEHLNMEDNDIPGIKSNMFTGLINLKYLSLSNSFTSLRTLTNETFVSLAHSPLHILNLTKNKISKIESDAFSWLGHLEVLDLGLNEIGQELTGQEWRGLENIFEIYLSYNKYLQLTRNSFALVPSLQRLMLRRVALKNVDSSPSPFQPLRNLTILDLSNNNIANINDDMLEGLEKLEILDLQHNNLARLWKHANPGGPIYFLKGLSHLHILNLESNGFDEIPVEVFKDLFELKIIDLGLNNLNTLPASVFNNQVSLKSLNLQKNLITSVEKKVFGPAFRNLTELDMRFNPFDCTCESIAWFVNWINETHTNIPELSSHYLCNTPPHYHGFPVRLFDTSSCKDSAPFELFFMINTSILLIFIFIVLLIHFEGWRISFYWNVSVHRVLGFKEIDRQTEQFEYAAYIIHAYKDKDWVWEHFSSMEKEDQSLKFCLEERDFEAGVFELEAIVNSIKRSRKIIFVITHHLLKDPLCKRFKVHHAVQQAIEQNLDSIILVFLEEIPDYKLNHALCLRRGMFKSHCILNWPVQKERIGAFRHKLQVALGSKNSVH

The target in data set [11] is Toll-like receptor 4 (Homo sapiens) (UniProt O00206). The data set can be described thus: Activity at human TLR4 expressed in HEK293 cells co-expressing secreted alkaline phosphatase assessed as induction of NF-kappaB/AP-1 promoter activity by measuring increase in secreted alkaline phosphatase level by spectrophotometric method. In kind it is cell-based. The method in brief:
as §1

The target in data set [12] is Toll-like receptor 5 (Homo sapiens) (UniProt O60602). The data set can be described thus: Activity at human TLR5 expressed in HEK293 cells co-expressing secreted alkaline phosphatase assessed as induction of NF-kappaB/AP-1 promoter activity by measuring increase in secreted alkaline phosphatase level by spectrophotometric method. In kind it is cell-based. The method in brief: as §1
Sequence of Toll-like receptor 5 (Homo sapiens) (O60602 whole entry): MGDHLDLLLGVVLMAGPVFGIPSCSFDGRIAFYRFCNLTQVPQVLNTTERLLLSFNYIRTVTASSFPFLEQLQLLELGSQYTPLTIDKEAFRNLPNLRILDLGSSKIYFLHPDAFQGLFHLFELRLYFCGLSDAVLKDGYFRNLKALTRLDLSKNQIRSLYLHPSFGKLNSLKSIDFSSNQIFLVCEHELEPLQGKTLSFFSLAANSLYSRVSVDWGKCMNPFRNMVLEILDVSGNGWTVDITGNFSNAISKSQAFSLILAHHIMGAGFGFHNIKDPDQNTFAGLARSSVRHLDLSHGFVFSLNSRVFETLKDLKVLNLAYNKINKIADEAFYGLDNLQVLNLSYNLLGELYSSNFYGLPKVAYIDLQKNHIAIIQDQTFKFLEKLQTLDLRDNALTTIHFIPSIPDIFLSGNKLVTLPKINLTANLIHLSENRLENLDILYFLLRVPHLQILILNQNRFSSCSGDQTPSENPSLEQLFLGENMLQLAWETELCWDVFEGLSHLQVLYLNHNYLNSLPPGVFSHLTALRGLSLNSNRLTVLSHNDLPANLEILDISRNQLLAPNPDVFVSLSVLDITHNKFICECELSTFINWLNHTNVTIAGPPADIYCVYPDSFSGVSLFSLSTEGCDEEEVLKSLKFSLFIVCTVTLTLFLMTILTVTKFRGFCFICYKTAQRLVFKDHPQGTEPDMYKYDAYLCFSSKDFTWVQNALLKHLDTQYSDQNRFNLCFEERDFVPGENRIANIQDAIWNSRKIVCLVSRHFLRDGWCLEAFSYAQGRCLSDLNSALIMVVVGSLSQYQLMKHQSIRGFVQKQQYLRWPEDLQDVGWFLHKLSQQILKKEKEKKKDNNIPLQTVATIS

Data set [13] deals with T3, Toll-like receptor 9 (Homo sapiens) (UniProt Q9NR96).
T3 sequence (whole entry): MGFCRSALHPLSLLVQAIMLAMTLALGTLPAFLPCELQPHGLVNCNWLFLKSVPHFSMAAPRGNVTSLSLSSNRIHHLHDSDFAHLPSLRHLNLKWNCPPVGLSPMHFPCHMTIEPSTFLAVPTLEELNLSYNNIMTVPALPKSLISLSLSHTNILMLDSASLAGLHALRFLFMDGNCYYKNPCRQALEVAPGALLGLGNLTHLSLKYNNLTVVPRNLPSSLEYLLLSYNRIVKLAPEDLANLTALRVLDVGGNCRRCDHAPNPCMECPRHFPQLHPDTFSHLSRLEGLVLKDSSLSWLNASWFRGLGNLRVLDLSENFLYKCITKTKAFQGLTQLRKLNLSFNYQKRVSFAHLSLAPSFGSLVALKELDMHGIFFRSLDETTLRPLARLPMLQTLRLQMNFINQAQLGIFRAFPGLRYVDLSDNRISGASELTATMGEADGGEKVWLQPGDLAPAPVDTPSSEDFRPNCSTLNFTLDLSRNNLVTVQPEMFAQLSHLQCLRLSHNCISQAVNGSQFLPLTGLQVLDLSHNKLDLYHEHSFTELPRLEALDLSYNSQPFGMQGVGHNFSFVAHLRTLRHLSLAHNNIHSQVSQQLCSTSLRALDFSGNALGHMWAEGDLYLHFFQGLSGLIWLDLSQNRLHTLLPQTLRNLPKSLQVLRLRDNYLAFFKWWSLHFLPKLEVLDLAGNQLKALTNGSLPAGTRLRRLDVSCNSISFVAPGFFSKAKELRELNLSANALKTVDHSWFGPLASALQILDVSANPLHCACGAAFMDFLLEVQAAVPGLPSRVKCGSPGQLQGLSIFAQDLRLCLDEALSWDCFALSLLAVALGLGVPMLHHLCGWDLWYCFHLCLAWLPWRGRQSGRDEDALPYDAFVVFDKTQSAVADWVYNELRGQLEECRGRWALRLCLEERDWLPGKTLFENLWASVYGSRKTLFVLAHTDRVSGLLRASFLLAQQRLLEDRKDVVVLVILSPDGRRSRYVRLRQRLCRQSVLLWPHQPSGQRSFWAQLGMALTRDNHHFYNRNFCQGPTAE
The data set can be described thus: Activity at human TLR9 expressed in HEK293 cells co-expressing secreted alkaline phosphatase assessed as induction of NF-kappaB/AP-1 promoter activity by measuring increase in secreted alkaline phosphatase level by spectrophotometric method. The data set is classed as cell-based. In outline:
as §1

The source made the active and inactive calls. The calls are words filed in the database; no cut-off is given here.

Here are results for two compounds from ChEMBL document CHEMBL4007404, “Identification of High-Potency Human TLR8 and Dual TLR7/TLR8 Agonists in Pyrimidine-2,4-diamines” (J Med Chem, 2017).

Sequence of Toll-like receptor 4 (Homo sapiens) (O00206 whole entry): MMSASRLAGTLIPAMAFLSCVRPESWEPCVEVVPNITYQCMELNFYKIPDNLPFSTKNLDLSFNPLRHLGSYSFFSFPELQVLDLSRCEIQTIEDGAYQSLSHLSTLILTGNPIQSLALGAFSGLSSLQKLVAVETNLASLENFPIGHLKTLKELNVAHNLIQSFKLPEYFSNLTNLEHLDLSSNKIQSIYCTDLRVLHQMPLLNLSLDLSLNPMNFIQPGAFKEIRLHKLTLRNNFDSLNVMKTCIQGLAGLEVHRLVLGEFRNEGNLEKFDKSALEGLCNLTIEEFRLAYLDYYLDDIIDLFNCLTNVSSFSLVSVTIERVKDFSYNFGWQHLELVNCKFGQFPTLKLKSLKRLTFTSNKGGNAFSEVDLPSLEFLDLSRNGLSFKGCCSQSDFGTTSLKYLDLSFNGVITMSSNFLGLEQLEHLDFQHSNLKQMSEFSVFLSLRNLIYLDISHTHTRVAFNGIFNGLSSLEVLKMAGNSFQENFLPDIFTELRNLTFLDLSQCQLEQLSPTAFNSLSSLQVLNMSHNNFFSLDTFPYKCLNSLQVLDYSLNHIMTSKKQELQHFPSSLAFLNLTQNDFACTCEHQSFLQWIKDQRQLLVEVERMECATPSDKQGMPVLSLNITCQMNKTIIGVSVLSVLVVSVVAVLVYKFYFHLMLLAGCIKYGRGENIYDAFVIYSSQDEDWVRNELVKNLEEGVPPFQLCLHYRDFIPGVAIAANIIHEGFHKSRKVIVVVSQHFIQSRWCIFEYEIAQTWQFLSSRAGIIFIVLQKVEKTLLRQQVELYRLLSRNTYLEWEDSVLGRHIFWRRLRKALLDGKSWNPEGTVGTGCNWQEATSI

Take `CCCCc1nc2c(N)nc3ccccc3c2n1Cc1ccc(CN)cc1`: the outcome in [1], in data set [2], in data set [5], in data set [6] and in [7] was Active. Moreover, the inhibition result in data set [3] and in data set [4] was “Active” throughout. The Activity entry with HEK293 is given as “Non-Toxic”.
For `CCCCNc1nc(N)nc(C)c1Cc1ccccc1`, the result in data set [8], in data set [9], in [10], in data set [11], in data set [12] and in [13] was inactive.
